Experimental findings from ChEMBL document CHEMBL4765453, “Phenanthrolinic analogs of quinolones show antibacterial activity against M. tuberculosis” (Eur J Med Chem, 2020) are described below.

≈ marks a conversion by molar mass, not a printed value.

The assay has as its system Mycobacterium tuberculosis. Kind of assay: Antibacterial activity against Mycobacterium bovis BCG measured after 7 days by resazurin microtiter assay. The format is functional. Particulars: variant bovis BCG, 168 h, time 7 day. Summed up: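 Resazurin microtiter assay with two-fold drug dilutions in complete 7H9 broth. Exponential-phase cells are diluted to a final OD600 of 0.005 in 7H9 without Tween. Incubation is 7 days at 37°C, then 0.01% resazurin is added and plates are held 24 h more. MIC is the lowest concentration preventing the blue-to-pink change. Each MIC is determined three times in duplicate experiments.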
`Cn1cc(C(=O)O)c(=O)c2cc([N+](=O)[O-])c3cccnc3c21` gave an MIC90 of 1.4 µM (≈ 0.419 µg/mL).
To `CCOC(=O)c1cn(C)c2c(cc([N+](=O)[O-])c3cccnc32)c1=O` belongs 2.35 µM (≈ 0.769 µg/mL); to `CCn1cc(C(=O)O)c(=O)c2cc([N+](=O)[O-])c3cccnc3c21`, 2.67 µM (≈ 0.836 µg/mL).
To `CCOC(=O)c1cn(CC)c2c(cc([N+](=O)[O-])c3cccnc32)c1=O` belongs 2.5 µM (≈ 0.853 µg/mL); to `NCC[C@H](O)C(=O)N[C@@H]1C[C@H](N)[C@@H](O[C@H]2O[C@H](CN)[C@@H](O)[C@H](O)[C@H]2O)[C@H](O)[C@H]1O[C@H]1O[C@H](CO)[C@@H](O)[C@H](N)[C@H]1O` [AMIKACIN], 0.46 µM (≈ 0.269 µg/mL).
The figure for `CC1COc2c(N3CCN(C)CC3)c(F)cc3c(=O)c(C(=O)O)cn1c23` (stereo unspecified) [OFLOXACIN] is 1.73 µM (≈ 0.625 µg/mL).
